Source: ChEMBL document CHEMBL3232844, “Synthesis and structure activity relationships of schweinfurthin indoles” (2014)

Experiments:
Assay type in all cases: functional
NCI-H460 = assay: Cytotoxicity against human NCI-H460 cells
Method in brief: (§1)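 Tested in a 60-cell-line human tumor panel screen; the read-out is growth inhibition, reported as GI50 for each cell line.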

NCI-H23 = assay: Cytotoxicity against human NCI-H23 cells; method in brief: as §1
SK-MEL-5 = assay: Cytotoxicity against human SK-MEL-5 cells; method in brief: as §1
NCI-H322M = assay: Cytotoxicity against human NCI-H322M cells; method in brief: as §1
[1] = Cytotoxicity against human UO31 cells
Method in brief: (§2)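 Cell line run as part of the 60-cell-line screening panel; growth inhibition was reported as a GI50 for each line.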

HT-29 = assay: Cytotoxicity against human HT-29 cells; method in brief: as §1
K562 = assay: Cytotoxicity against human K562 cells; method in brief: as §1
SNB-75 = assay: Cytotoxicity against human SNB75 cells; method in brief: as §2
SN12C = assay: Cytotoxicity against human SN12C cells; method in brief: as §1
MDA-MB-435 = assay: Cytotoxicity against human MDA-MB-435 cells; method in brief: as §1
[2] = Cytotoxicity against human OVCAR5 cells; method in brief: as §1
SR = assay: Cytotoxicity against human SR cells; method in brief: as §2
M14 = assay: Cytotoxicity against human M14 cells; method in brief: as §1
PC-3 = assay: Cytotoxicity against human PC3 cells; method in brief: as §1
SF-295 = assay: Cytotoxicity against human SF295 cells; method in brief: as §1
[3] = Cytotoxicity against human EKVX cells; method in brief: as §1
U-251 = assay: Cytotoxicity against human U251 cells; method in brief: as §2
HCC 2998 = assay: Cytotoxicity against human HCC2998 cells; method in brief: as §1
SF-268 = assay: Cytotoxicity against human SF268 cells; method in brief: as §1
NCI-H226 = assay: Cytotoxicity against human NCI-H226 cells; method in brief: as §1
MOLT-4 = assay: Cytotoxicity against human MOLT4 cells; method in brief: as §1
[4] = Cytotoxicity against human OVCAR8 cells; method in brief: as §1
A498 = assay: Cytotoxicity against human A498 cells; method in brief: as §1
SF-539 = assay: Cytotoxicity against human SF539 cells; method in brief: as §1
BT-549 = assay: Cytotoxicity against human BT549 cells; method in brief: as §1
[5] = Cytotoxicity against human NCI-ADR-RES cells; method in brief: as §1
RXF 393 = assay: Cytotoxicity against human RXF393 cells; method in brief: as §1
DU-145 = assay: Cytotoxicity against human DU145 cells; method in brief: as §1
T47D = assay: Cytotoxicity against human T47D cells; method in brief: as §2
MDA-MB-231 = assay: Cytotoxicity against human MDA-MB-231 cells; method in brief: as §1
[6] = Cytotoxicity against human UACC62 cells; method in brief: as §2
[7] = Cytotoxicity against human UACC257 cells; method in brief: as §2
SK-OV-3 = assay: Cytotoxicity against human SKOV3 cells; method in brief: as §1
HL-60(TB) = assay: Cytotoxicity against human HL-60(TB) cells
Method in brief: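 Tested within the NCI 60-cell-line screen, with GI50 as the read-out. Values are the average of two independent experiments. The lowest concentration tested was 10 nM.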

CCRF-CEM = assay: Cytotoxicity against human CCRF-CEM cells
[8] = Cytotoxicity against human OVCAR3 cells; method in brief: as §1
MCF7 = assay: Cytotoxicity against human MCF7 cells; method in brief: as §1
SK-MEL-2 = assay: Cytotoxicity against human SK-MEL-2 cells; method in brief: as §1
ACHN = assay: Cytotoxicity against human ACHN cells; method in brief: as §1
KM12 = assay: Cytotoxicity against human KM12 cells; method in brief: as §1
786-0 = assay: Cytotoxicity against human 786-0 cells; method in brief: as §1
MDA-MB-468 = assay: Cytotoxicity against human MDA-MB-468 cells; method in brief: as §1
SNB-19 = assay: Cytotoxicity against human SNB19 cells; method in brief: as §1
[9] = read-out: pLC50 (the source's name) (converted)

## COc1cc(/C=C/c2cc(O)c3c(c2)C[C@@H]2C(C)(C)[C@H](O)CC[C@@]2(C)O3)cc2[nH]cc(CC=C(C)C)c12
NCI-H460
  GI50: 0.209 µM
NCI-H460; [9]
  CC50: 66.1 µM
NCI-H460; read-out: pTGI (converted)
  TGI: 26.9 µM
NCI-H23
  GI50: 1.55 µM
NCI-H23; [9]
  CC50: 66.1 µM
NCI-H23; read-out: pTGI (converted)
  TGI: 26.9 µM
SK-MEL-5
  GI50: 1.23 µM
SK-MEL-5; [9]
  CC50: 7.08 µM
SK-MEL-5; read-out: pTGI (converted)
  TGI: 2.14 µM
NCI-H322M
  GI50: 18.2 µM
NCI-H322M; [9]
  CC50: 77.6 µM
NCI-H322M; read-out: pTGI (converted)
  TGI: 49 µM
[1]; UO-31
  GI50: 0.129 µM
  LC50: 69.2 µM
[1]; UO-31, read-out: pTGI (converted)
  TGI: 21.4 µM
HT-29
  GI50: 0.832 µM
HT-29; [9]
  CC50: 21.4 µM
HT-29; read-out: pTGI (converted)
  TGI: 5.37 µM
K562
  GI50: 0.138 µM
K562; [9]
  CC50: > 100 µM
K562; read-out: pTGI (converted)
  TGI: 9.77 µM
SNB-75
  GI50: 0.01 µM
SNB-75; [9]
  CC50: 64.6 µM
SNB-75; read-out: pTGI (converted)
  TGI: 10.5 µM
SN12C
  GI50: 8.51 µM
  LC50: 75.9 µM
SN12C; read-out: pTGI (converted)
  TGI: 45.7 µM
MDA-MB-435
  GI50: 0.437 µM
MDA-MB-435; [9]
  CC50: 95.5 µM
MDA-MB-435; read-out: pTGI (converted)
  TGI: 38 µM
[2]; OVCAR-5
  GI50: 5.37 µM
[2]; OVCAR-5, read-out: pLC50 (the source's name) (converted)
  CC50: 60.3 µM
[2]; OVCAR-5, read-out: pTGI (converted)
  TGI: 30.2 µM
SR
  GI50: 0.155 µM
SR; [9]
  CC50: > 100 µM
SR; read-out: pTGI (converted)
  TGI: 32.4 µM
M14
  GI50: 0.537 µM
M14; [9]
  CC50: 64.6 µM
M14; read-out: pTGI (converted)
  TGI: 32.4 µM
PC-3
  GI50: 1.32 µM
  LC50: > 100 µM
PC-3; read-out: pTGI (converted)
  TGI: 43.7 µM
SF-295; read-out: GI50
  GI50: < 0.023 µM
SF-295; read-out: pGI50 (converted)
  GI50: 0.0234 µM
SF-295; [9]
  CC50: 6.46 µM
SF-295; read-out: pTGI (converted)
  TGI: 0.115 µM
[3]
  GI50: 3.89 µM
[3]; [9]
  CC50: 81.3 µM
[3]; read-out: pTGI (converted)
  TGI: 39.8 µM
U-251
  GI50: 0.01 µM
U-251; [9]
  CC50: 60.3 µM
U-251; read-out: pTGI (converted)
  TGI: 32.4 µM
HCC 2998
  GI50: 6.03 µM
HCC 2998; [9]
  CC50: 67.6 µM
HCC 2998; read-out: pTGI (converted)
  TGI: 37.2 µM
SF-268
  GI50: 0.851 µM
SF-268; [9]
  CC50: 69.2 µM
SF-268; read-out: pTGI (converted)
  TGI: 38.9 µM
NCI-H226
  GI50: 8.32 µM
NCI-H226; [9]
  CC50: 72.4 µM
NCI-H226; read-out: pTGI (converted)
  TGI: 33.1 µM
MOLT-4
  GI50: 0.105 µM
MOLT-4; [9]
  CC50: > 100 µM
MOLT-4; read-out: pTGI (converted)
  TGI: 2.57 µM
[4]; OVCAR-8
  GI50: 11.5 µM
[4]; OVCAR-8, read-out: pLC50 (the source's name) (converted)
  CC50: 79.4 µM
[4]; OVCAR-8, read-out: pTGI (converted)
  TGI: 47.9 µM
A498
  GI50: 0.0661 µM
A498; [9]
  CC50: 44.7 µM
A498; read-out: pTGI (converted)
  TGI: 2.69 µM
SF-539
  GI50: 0.01 µM
SF-539; [9]
  CC50: 24.5 µM
SF-539; read-out: pTGI (converted)
  TGI: 4.47 µM
BT-549
  GI50: 0.479 µM
BT-549; [9]
  CC50: 67.6 µM
BT-549; read-out: pTGI (converted)
  TGI: 41.7 µM
[5]
  GI50: 7.59 µM
[5]; [9]
  CC50: 85.1 µM
[5]; read-out: pTGI (converted)
  TGI: 46.8 µM
RXF 393
  GI50: 0.01 µM
  LC50: 8.51 µM
RXF 393; read-out: pTGI (converted)
  TGI: 0.0339 µM
DU-145
  GI50: 5.25 µM
  LC50 (50% lethal concentration): 64.6 µM
DU-145; read-out: pTGI (converted)
  TGI: 39.8 µM
T47D
  GI50: 8.13 µM
T47D; [9]
  CC50: > 100 µM
T47D; read-out: pTGI (converted)
  TGI: 39.8 µM
MDA-MB-231
  GI50: 0.891 µM
  LC50: 45.7 µM
MDA-MB-231; read-out: pTGI (converted)
  TGI: 9.77 µM
[6]; UACC-62
  GI50: 0.1 µM
[6]; UACC-62, read-out: pLC50 (the source's name) (converted)
  CC50: 33.9 µM
[6]; UACC-62, read-out: pTGI (converted)
  TGI: 0.955 µM
[7]; UACC-257
  GI50: 14.5 µM
[7]; UACC-257, read-out: pLC50 (the source's name) (converted)
  CC50: 77.6 µM
[7]; UACC-257, read-out: pTGI (converted)
  TGI: 49 µM
SK-OV-3
  GI50: 4.68 µM
  LC50: 77.6 µM
SK-OV-3; read-out: pTGI (converted)
  TGI: 39.8 µM
HL-60(TB)
  GI50: 0.0646 µM
HL-60(TB); [9]
  CC50: 79.4 µM
HL-60(TB); read-out: pTGI (converted)
  TGI: 18.2 µM
CCRF-CEM
  GI50: 0.0871 µM
CCRF-CEM; [9]
  CC50: > 100 µM
CCRF-CEM; read-out: pTGI (converted)
  TGI: 14.8 µM
[8]; OVCAR-3
  GI50: 8.71 µM
[8]; OVCAR-3, read-out: pLC50 (the source's name) (converted)
  CC50: 63.1 µM
[8]; OVCAR-3, read-out: pTGI (converted)
  TGI: 36.3 µM
MCF7
  GI50: 0.537 µM
  LC50: 55 µM
MCF7; read-out: pTGI (converted)
  TGI: 12.3 µM
SK-MEL-2
  GI50: 0.105 µM
SK-MEL-2; [9]
  CC50: 50.1 µM
SK-MEL-2; read-out: pTGI (converted)
  TGI: 5.25 µM
ACHN
  GI50: 3.63 µM
  LC50 (concentration killing 50% of cells): 61.7 µM
ACHN; read-out: pTGI (converted)
  TGI: 38 µM
KM12
  GI50: 2.95 µM
KM12; [9]
  CC50: 33.1 µM
KM12; read-out: pTGI (converted)
  TGI: 10.2 µM
786-0
  GI50: 0.01 µM
  LC50 (concentration killing 50% of cells): 21.4 µM
786-0; read-out: pTGI (converted)
  TGI: 2.45 µM
MDA-MB-468
  GI50: 0.182 µM
  LC50: 67.6 µM
MDA-MB-468; read-out: pTGI (converted)
  TGI: 4.79 µM
SNB-19
  GI50: 0.575 µM
SNB-19; [9]
  CC50: 64.6 µM
SNB-19; read-out: pTGI (converted)
  TGI: 35.5 µM
